In test [1] the test system is Candida albicans. Nature of the test: Antifungal activity against Candida albicans SC5314 infected in ICR mouse assessed as increase in host survival at 1 mg/kg, po qd for 7 days starting from 2 hrs post infection measured up to 20 days. In kind it is functional, organism-based. Put shortly: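 Male ICR mice (18–22 g, ten per group) were immunosuppressed with intraperitoneal cyclophosphamide 100 mg/kg once daily for 3 days. They were then infected with 0.4 ml of […] C. albicans SC5314. Oral dosing in 0.5% carboxymethylcellulose suspension began 2 h post-infection, with vehicle-only controls. Read-out was mean survival days over 20 days.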

The next test has as its system Aspergillus fumigatus. Nature of the test: Antifungal activity against Aspergillus fumigatus after 5 to 7 days. The class given is functional. Put shortly:
(§1)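 Filamentous fungi were tested by broth dilution following NCCLS recommendations. Compounds were dissolved in DMSO in growth medium, inoculated and incubated at 35 °C, with MIC80 read after 5–7 days. MIC80 is the first well with approximately 80% growth reduction relative to the drug-free well. Results are the mean of three replicates.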

The next test has as its system Candida tropicalis. Nature of the test: Antifungal activity against Candida tropicalis after 24 hrs. In kind it is functional. Put shortly: (§2)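 MIC measured by broth dilution per NCCLS recommendations. Compounds were dissolved in DMSO in growth medium, inoculated and incubated at 35 °C. MIC80 is the first well with approximately 80% lower growth than the drug-free well. Values are the mean of three replicate tests.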

In another test the test system is Candida parapsilosis. Nature of the test: Antifungal activity against Candida parapsilosis after 5 to 7 days. The class given is functional. Particulars: Lodderomyces parapsilosis.
The subject of test [2] is Candida albicans. Nature of the test: Antifungal activity against Candida albicans SCY0109 after 24 hrs. The class given is functional. The settings on record: SCY0109, 24 h. Put shortly:
(§3)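 Broth dilution MIC per NCCLS recommendations. Compounds were dissolved in DMSO in growth medium, then inoculated and incubated at 35 °C, with growth read at 24 h for C. albicans. MIC80 is the first well showing about 80% growth reduction versus the drug-free well. Values are the mean of three replicate tests.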

The next test has as its system Cryptococcus neoformans. Nature of the test: Antifungal activity against Cryptococcus neoformans after 72 hrs. The class given is functional. Put shortly: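 NCCLS-based broth dilution against C. neoformans. Test agents were in DMSO in growth medium, inoculated and held at 35 °C, and MIC80 was read at 72 h. MIC80 is the first well with roughly 80% less growth than the drug-free well. Each value averages three replicate tests.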

Another test concerns Trichophyton rubrum. Nature of the test: Antifungal activity against Trichophyton rubrum after 5 to 7 days. In kind it is functional. A digest of the protocol:
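Broth dilution per NCCLS recommendations against an ATCC strain; compounds dissolved in DMSO in growth medium; incubated at 35 °C. MIC80 is the first well with about 80% growth reduction versus the drug-free well, read at 5–7 days for filamentous fungi. Values are the mean of three replicate tests.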

In the next test the test system is Pichia kudriavzevii. Nature of the test: Antifungal activity against Candida krusei after 5 to 7 days. In kind it is functional. Put shortly:
as §2

The test system of another test is Nannizzia gypsea. Nature of the test: Antifungal activity against Microsporum gypseum after 5 to 7 days. In kind it is functional. Put shortly:
as §1

Test [3] concerns Candida albicans. Nature of the test: Antifungal activity against Candida albicans SC5314 after 24 hrs. The settings on record: SC5314, 24 h. In kind it is functional. A digest of the protocol:
as §3

In the next test the test system is Nakaseomyces glabratus. Nature of the test: Antifungal activity against Candida glabrata after 5 to 7 days. The class given is functional.

The structures appear in SMILES notation. In brackets after ≈: the same amount, converted by molar mass. Activity calls are given as the source filed them. No cut-off for these calls is given here. Some results are limits rather than exact numbers.

`OC(Cn1cncn1)(Cn1cncn1)c1ccc(F)cc1F` [FLUCONAZOLE]: in the test on Candida albicans [1], the result was Active. Moreover, the MIC80 was above 64 µg/mL against Aspergillus fumigatus; 32 µg/mL (≈ 104 µM) in the test with Candida tropicalis; 0.5 µg/mL (≈ 1.63 µM) against Candida parapsilosis; 0.25 µg/mL (≈ 0.816 µM) against Candida albicans [2]; 2 µg/mL (≈ 6.53 µM) in the test on Cryptococcus neoformans; 1 µg/mL (≈ 3.27 µM) in the test on Trichophyton rubrum. The MIC80 against Pichia kudriavzevii stood at 32 µg/mL (≈ 104 µM); in the test on Nannizzia gypsea, 8 µg/mL (≈ 26.1 µM); in the test with Candida albicans [3] it was 1 µg/mL (≈ 3.27 µM); in the test with Nakaseomyces glabratus, 1 µg/mL (≈ 3.27 µM).
Turning to `C[C@@H](N1CCOCC1)[C@](O)(Cn1cncn1)c1ccc(F)cc1F`, the outcome in the test with Candida albicans [1] was Active. Further, the MIC80 with Aspergillus fumigatus is 0.125 µg/mL (≈ 0.369 µM); with Candida tropicalis it was 0.5 µg/mL (≈ 1.48 µM); in the test with Candida parapsilosis, 0.0625 µg/mL (≈ 0.185 µM); in the test with Candida albicans [2], 0.0156 µg/mL (≈ 0.0461 µM); with Cryptococcus neoformans, 0.0156 µg/mL (≈ 0.0461 µM); with Trichophyton rubrum, 0.0625 µg/mL (≈ 0.185 µM). The MIC80 against Pichia kudriavzevii turned out to be 0.5 µg/mL (≈ 1.48 µM); against Nannizzia gypsea it was 0.0625 µg/mL (≈ 0.185 µM); in the test on Candida albicans [3] it was 0.0312 µg/mL (≈ 0.0924 µM); in the test with Nakaseomyces glabratus it was 0.0312 µg/mL (≈ 0.0924 µM).

The values are drawn from ChEMBL document CHEMBL4138173, “Molecular docking, design, synthesis and antifungal activity study of novel triazole derivatives” (2018).
